# ChEMBL document CHEMBL4689842, “EUbOPEN Chemogenomics Library wave 1” (2021)
# Test system: HEK-293T
# Test: Multiplex assay against HEK293T;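 as to Population Tubulin-Different-Phenotype (%): share of the cells with healthy nuclei that show this phenotype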
# Assay type: toxicity, cell-based
# Details: human
# Summary of the method: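 Live cells were stained at seeding with Hoechst33342, BioTracker Green Microtubule Cytoskeleton Dye, MitoTracker Red and Annexin V Alexa Fluor 680, then imaged on a CQ1 microscope at 37°C and 5% CO2 after compound addition. CellPathfinder machine-learning gating split cells into Hoechst high-intensity objects or normal cells. Normal cells were split into healthy, pyknosed or fragmented nuclei, and pyknosed cells into mitotic or apoptotic. Tubulin, mitochondrial-mass and membrane-permeability phenotypes are per cents of healthy-nucleus cells.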
# [1] = 12 h, 1 µM, compound concentration 1 uM, replicate 1
# [2] = 12 h, 1 µM, compound concentration 1 uM, replicate 2
# [3] = 12 h, 10 µM, compound concentration 10 uM, replicate 1
# [4] = 12 h, 10 µM, compound concentration 10 uM, replicate 2
# [5] = 24 h, 1 µM, compound concentration 1 uM, replicate 1
# [6] = 24 h, 1 µM, compound concentration 1 uM, replicate 2
# [7] = 24 h, 10 µM, compound concentration 10 uM, replicate 1
# [8] = 24 h, 10 µM, compound concentration 10 uM, replicate 2
# [9] = 48 h, 1 µM, compound concentration 1 uM, replicate 1
# [10] = 48 h, 1 µM, compound concentration 1 uM, replicate 2
# [11] = 48 h, 10 µM, compound concentration 10 uM, replicate 1
# [12] = 48 h, 10 µM, compound concentration 10 uM, replicate 2
smiles,measurement,setting,value
OC1(c2ccc(Cl)cc2)CCN(Cc2c[nH]c3ccccc23)CC1,Population Apoptotic (%),[1],51%
same,Population Fragmented Nuclei (%),[1],20%
same,Population Healthy Nuclei (%),[1],14%
same,Population Hoechst High Intensity Objects (%),[1],15%
same,Population Membrane Permeable-Phenotype (%),[1],4%
same,Population Mitochondria Different-Phenotype (%),[1],63%
same,Population Mitotic Cells (%),[1],48%
same,Population Normal (%),[1],84%
same,Population Pyknosed Nuclei (%),[1],65%
same,Population Tubulin-Different-Phenotype (%),[1],45%
same,Total Cell Count,[1],177
same,Population Apoptotic (%),[2],18%
same,Population Fragmented Nuclei (%),[2],6%
same,Population Healthy Nuclei (%),[2],29%
same,Population Hoechst High Intensity Objects (%),[2],6%
same,Population Membrane Permeable-Phenotype (%),[2],7%
same,Population Mitochondria Different-Phenotype (%),[2],34%
same,Population Mitotic Cells (%),[2],81%
same,Population Normal (%),[2],93%
same,Population Pyknosed Nuclei (%),[2],63%
same,Population Tubulin-Different-Phenotype (%),[2],42%
same,Total Cell Count,[2],136
same,Population Apoptotic (%),[3],70%
same,Population Fragmented Nuclei (%),[3],11%
same,Population Healthy Nuclei (%),[3],11%
same,Population Hoechst High Intensity Objects (%),[3],15%
same,Population Membrane Permeable-Phenotype (%),[3],7%
same,Population Mitochondria Different-Phenotype (%),[3],100%
same,Population Mitotic Cells (%),[3],29%
same,Population Normal (%),[3],84%
same,Population Pyknosed Nuclei (%),[3],77%
same,Population Tubulin-Different-Phenotype (%),[3],92%
same,Total Cell Count,[3],275
same,Population Apoptotic (%),[4],63%
same,Population Fragmented Nuclei (%),[4],5%
same,Population Healthy Nuclei (%),[4],14%
same,Population Hoechst High Intensity Objects (%),[4],9%
same,Population Membrane Permeable-Phenotype (%),[4],17%
same,Population Mitochondria Different-Phenotype (%),[4],89%
same,Population Mitotic Cells (%),[4],36%
same,Population Normal (%),[4],90%
same,Population Pyknosed Nuclei (%),[4],80%
same,Population Tubulin-Different-Phenotype (%),[4],86%
same,Total Cell Count,[4],223
same,Population Apoptotic (%),[5],50%
same,Population Fragmented Nuclei (%),[5],22%
same,Population Healthy Nuclei (%),[5],30%
same,Population Hoechst High Intensity Objects (%),[5],16%
same,Population Membrane Permeable-Phenotype (%),[5],3%
same,Population Mitochondria Different-Phenotype (%),[5],70%
same,Population Mitotic Cells (%),[5],49%
same,Population Normal (%),[5],83%
same,Population Pyknosed Nuclei (%),[5],46%
same,Population Tubulin-Different-Phenotype (%),[5],42%
same,Total Cell Count,[5],210
same,Population Apoptotic (%),[6],27%
same,Population Fragmented Nuclei (%),[6],6%
same,Population Healthy Nuclei (%),[6],52%
same,Population Hoechst High Intensity Objects (%),[6],5%
same,Population Membrane Permeable-Phenotype (%),[6],8%
same,Population Mitochondria Different-Phenotype (%),[6],30%
same,Population Mitotic Cells (%),[6],72%
same,Population Normal (%),[6],94%
same,Population Pyknosed Nuclei (%),[6],40%
same,Population Tubulin-Different-Phenotype (%),[6],50%
same,Total Cell Count,[6],171
same,Population Apoptotic (%),[7],76%
same,Population Fragmented Nuclei (%),[7],14%
same,Population Healthy Nuclei (%),[7],3%
same,Population Hoechst High Intensity Objects (%),[7],16%
same,Population Membrane Permeable-Phenotype (%),[7],0%
same,Population Mitochondria Different-Phenotype (%),[7],100%
same,Population Mitotic Cells (%),[7],23%
same,Population Normal (%),[7],83%
same,Population Pyknosed Nuclei (%),[7],81%
same,Population Tubulin-Different-Phenotype (%),[7],100%
same,Total Cell Count,[7],282
same,Population Apoptotic (%),[8],89%
same,Population Fragmented Nuclei (%),[8],5%
same,Population Healthy Nuclei (%),[8],8%
same,Population Hoechst High Intensity Objects (%),[8],8%
same,Population Membrane Permeable-Phenotype (%),[8],15%
same,Population Mitochondria Different-Phenotype (%),[8],73%
same,Population Mitotic Cells (%),[8],10%
same,Population Normal (%),[8],91%
same,Population Pyknosed Nuclei (%),[8],85%
same,Population Tubulin-Different-Phenotype (%),[8],84%
same,Total Cell Count,[8],238
same,Population Apoptotic (%),[9],58%
same,Population Fragmented Nuclei (%),[9],19%
same,Population Healthy Nuclei (%),[9],53%
same,Population Hoechst High Intensity Objects (%),[9],13%
same,Population Mitochondria Different-Phenotype (%),[9],41%
same,Population Mitotic Cells (%),[9],41%
same,Population Normal (%),[9],86%
same,Population Pyknosed Nuclei (%),[9],26%
same,Population Tubulin-Different-Phenotype (%),[9],31%
same,Total Cell Count,[9],247
same,Population Apoptotic (%),[10],7%
same,Population Fragmented Nuclei (%),[10],7%
same,Population Healthy Nuclei (%),[10],70%
same,Population Hoechst High Intensity Objects (%),[10],2%
same,Population Membrane Permeable-Phenotype (%),[10],6%
same,Population Mitochondria Different-Phenotype (%),[10],15%
same,Population Mitotic Cells (%),[10],92%
same,Population Normal (%),[10],97%
same,Population Pyknosed Nuclei (%),[10],22%
same,Population Tubulin-Different-Phenotype (%),[10],39%
same,Total Cell Count,[10],264
same,Population Apoptotic (%),[11],71%
same,Population Fragmented Nuclei (%),[11],22%
same,Population Healthy Nuclei (%),[11],0%
same,Population Hoechst High Intensity Objects (%),[11],18%
same,Population Membrane Permeable-Phenotype (%),[11],0%
same,Population Mitochondria Different-Phenotype (%),[11],100%
same,Population Mitotic Cells (%),[11],28%
same,Population Normal (%),[11],81%
same,Population Pyknosed Nuclei (%),[11],77%
same,Population Tubulin-Different-Phenotype (%),[11],100%
same,Total Cell Count,[11],295
same,Population Apoptotic (%),[12],89%
same,Population Fragmented Nuclei (%),[12],19%
same,Population Healthy Nuclei (%),[12],19%
same,Population Hoechst High Intensity Objects (%),[12],4%
same,Population Membrane Permeable-Phenotype (%),[12],4%
same,Population Mitochondria Different-Phenotype (%),[12],71%
same,Population Mitotic Cells (%),[12],10%
same,Population Normal (%),[12],95%
same,Population Pyknosed Nuclei (%),[12],60%
same,Population Tubulin-Different-Phenotype (%),[12],95%
same,Total Cell Count,[12],224
